Source: ChEMBL document CHEMBL4118152, “Discovery of Potent and Selective Periphery-Restricted Quinazoline Inhibitors of the Cyclic Nucleotide Phosphodiesterase PDE1” (J Med Chem, 2018)

Tests used:
[1] = biological target: Cholecystokinin receptor type A (Homo sapiens) (UniProt P32238); test: Inhibition of human cholecystokinin CCK1 receptor at 10 uM relative to control
[2] = Fraction unbound in Wistar Hannover rat brain at 1 mg/kg, sc measured at 4 hrs post dose by LC-MS/MS analysis; format: ADME, organism-based; conditions: in vivo, BLD = below limit of detection
[3] = organism: Homo sapiens; test: Inhibition of human GABA-B receptor at 10 uM relative to control
[4] = organism: Homo sapiens; test: Selectivity ratio of IC50 for full length recombinant human PDE4D3 to IC50 for full length recombinant human PDE1A
How it was run: (§1)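 IC50s were measured against recombinant PDEs, all human except PDE6A (bovine). Each enzyme was given its appropriate cAMP or cGMP substrate at below 1/3 of its Km. IC50s are the mean of n = 3 or more. The selectivity ratio is the IC50 for the other PDE divided by the IC50 for PDE1B1 or PDE1A.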

[5] = organism: Rattus norvegicus; test: Inhibition of rat brain GABA transporter assessed as [3H]GABA uptake at 10 uM after 30 mins by scintillation counting analysis relative to control
[6] = biological target: MAO-A (Homo sapiens, UniProt P21397); test: Inhibition of human MAO-A at 10 uM relative to control
[7] = Selectivity ratio of IC50 for bovine retina PDE6A to IC50 for full length recombinant human PDE1A; how it was run: as §1
[8] = Ratio of drug uptake in cerebrospinal fluid to fraction unbound in plasma in Wistar Hannover rat at 1 mg/kg, sc measured at 0.5 hrs post dose by LC-MS/MS analysis; format: ADME, organism-based, CSF/Plasma; conditions: in vivo
[9] = biological target: 5-hydroxytryptamine receptor 1A (Homo sapiens) (UniProt P08908); test: Inhibition of human 5-HT1A receptor at 10 uM relative to control
[10] = Ratio of fraction unbound in Wistar Hannover rat brain to plasma at 1 mg/kg, sc measured at 0.5 hrs post dose by LC-MS/MS analysis; format: ADME, organism-based; conditions: in vivo
[11] = organism: Rattus norvegicus; test: Displacement of [3H]CGP 39653 from rat brain Glutamate receptor ionotropic, NMDA at 10 uM after 60 mins by scintillation counting analysis relative to control
[12] = biological target: Sodium-dependent noradrenaline transporter (Homo sapiens) (UniProt P23975); test: Inhibition of human norepinephrine transporter at 10 uM relative to control
[13] = biological target: Dual 3',5'-cyclic-AMP and -GMP phosphodiesterase 11A (Homo sapiens, UniProt Q9HCR9); test: Inhibition of full length recombinant human PDE11A4 using 3',5'-[3H]cGMP as substrate after 30 mins by scintillation proximity assay
How it was run: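 Enzymes were human except PDE6A, which was bovine. Each was assayed with cAMP or cGMP substrate, as appropriate to the enzyme, at concentrations below 1/3 of Km. IC50 values are mean ± SEM from n = 3 or more.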

[14] = Selectivity ratio of IC50 for bovine retina PDE6A to IC50 for full length recombinant human PDE1B1; how it was run: as §1
[15] = biological target: BCRP (ABCG2) (Homo sapiens, UniProt Q9UNQ0); test: Substrate activity at BCRP (unknown origin) assessed as efflux ratio; conditions: not told
[16] = Fraction unbound in Wistar Hannover rat plasma at 1 mg/kg, sc measured at 0.5 hrs post dose by LC-MS/MS analysis; format: ADME, organism-based; conditions: in vivo
[17] = biological target: Histamine H2 receptor (Homo sapiens) (UniProt P25021); test: Inhibition of human histamine H2 receptor at 10 uM relative to control
[18] = biological target: Prostaglandin G/H synthase 2 (Homo sapiens) (UniProt P35354); test: Inhibition of recombinant human cyclooxygenase 2 using arachidonic acid/ADHP as substrate at 10 uM after 5 mins by Fluorimetric method relative to control
[19] = organism: Homo sapiens; test: Selectivity ratio of IC50 for full length recombinant human PDE11A4 to IC50 for full length recombinant human PDE1A; how it was run: as §1
[20] = biological target: 5-hydroxytryptamine receptor 2C (Homo sapiens) (UniProt P28335); test: Inhibition of human 5-HT2C receptor at 10 uM relative to control
[21] = biological target: Muscarinic acetylcholine receptor M3 (Homo sapiens) (UniProt P20309); test: Inhibition of human muscarinic M3 receptor at 10 uM relative to control
[22] = biological target: CYP3A4 (Homo sapiens, UniProt P08684); test: Inhibition of CYP3A4 (unknown origin) at 10 uM relative to control; format: ADME
[23] = organism: Homo sapiens; test: Inhibition of human 5-HT2 receptor at 10 uM relative to control
[24] = organism: Homo sapiens; test: Selectivity ratio of IC50 for full length recombinant human PDE3A1 to IC50 for full length recombinant human PDE1B1; how it was run: as §1
[25] = biological target: D(1A) dopamine receptor (Homo sapiens) (UniProt P21728); test: Inhibition of human dopamine D1 receptor at 10 uM relative to control
[26] = biological target: CYP2D6 (Homo sapiens, UniProt P10635); test: Inhibition of CYP2D6 (unknown origin) at 10 uM relative to control; format: ADME
Chain of CYP2D6 (P10635 whole entry): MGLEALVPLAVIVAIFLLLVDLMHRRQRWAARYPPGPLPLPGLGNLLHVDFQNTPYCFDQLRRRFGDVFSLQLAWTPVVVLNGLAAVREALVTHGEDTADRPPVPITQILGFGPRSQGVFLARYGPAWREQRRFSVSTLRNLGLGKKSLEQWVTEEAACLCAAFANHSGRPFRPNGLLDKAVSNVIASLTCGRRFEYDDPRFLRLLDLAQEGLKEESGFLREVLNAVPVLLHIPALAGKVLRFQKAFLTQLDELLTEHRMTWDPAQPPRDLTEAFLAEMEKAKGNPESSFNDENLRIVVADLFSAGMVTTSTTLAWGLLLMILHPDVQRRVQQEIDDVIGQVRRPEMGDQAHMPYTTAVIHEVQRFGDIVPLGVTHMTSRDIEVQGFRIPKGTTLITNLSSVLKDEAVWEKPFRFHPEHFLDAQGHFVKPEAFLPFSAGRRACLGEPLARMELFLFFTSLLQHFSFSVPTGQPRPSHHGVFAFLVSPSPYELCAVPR

Chain of MAO-A (P21397 whole entry): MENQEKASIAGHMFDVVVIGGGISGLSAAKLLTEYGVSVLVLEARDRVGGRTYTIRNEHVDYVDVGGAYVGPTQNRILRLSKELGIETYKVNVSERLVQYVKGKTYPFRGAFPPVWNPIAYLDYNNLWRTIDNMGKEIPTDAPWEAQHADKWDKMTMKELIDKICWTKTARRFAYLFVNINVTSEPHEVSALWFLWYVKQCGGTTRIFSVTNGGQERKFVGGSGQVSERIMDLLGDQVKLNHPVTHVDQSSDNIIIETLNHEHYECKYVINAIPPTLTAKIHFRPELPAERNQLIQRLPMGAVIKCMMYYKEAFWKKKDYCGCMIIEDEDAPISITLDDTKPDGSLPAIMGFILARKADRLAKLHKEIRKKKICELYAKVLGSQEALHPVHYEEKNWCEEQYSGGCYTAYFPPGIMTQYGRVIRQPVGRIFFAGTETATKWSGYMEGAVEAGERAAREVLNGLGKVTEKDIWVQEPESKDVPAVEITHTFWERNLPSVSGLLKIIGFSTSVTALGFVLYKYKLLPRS
Chain of Sodium-dependent noradrenaline transporter (Homo sapiens) (P23975 whole entry): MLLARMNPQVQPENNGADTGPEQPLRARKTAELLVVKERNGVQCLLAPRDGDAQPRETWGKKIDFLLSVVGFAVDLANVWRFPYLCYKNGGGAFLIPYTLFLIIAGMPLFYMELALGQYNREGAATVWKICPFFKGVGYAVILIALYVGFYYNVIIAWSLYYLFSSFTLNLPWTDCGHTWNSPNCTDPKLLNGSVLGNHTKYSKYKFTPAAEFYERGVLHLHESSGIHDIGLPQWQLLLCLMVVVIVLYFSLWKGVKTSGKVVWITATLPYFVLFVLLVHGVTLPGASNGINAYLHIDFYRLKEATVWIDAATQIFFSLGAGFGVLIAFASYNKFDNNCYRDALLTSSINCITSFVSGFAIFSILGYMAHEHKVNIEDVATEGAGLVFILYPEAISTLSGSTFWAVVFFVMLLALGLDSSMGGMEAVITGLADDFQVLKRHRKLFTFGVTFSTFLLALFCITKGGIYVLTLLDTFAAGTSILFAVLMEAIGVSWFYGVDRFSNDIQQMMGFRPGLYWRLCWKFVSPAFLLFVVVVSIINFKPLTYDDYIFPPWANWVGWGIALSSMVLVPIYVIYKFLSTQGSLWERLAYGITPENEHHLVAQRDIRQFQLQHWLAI
Chain of Prostaglandin G/H synthase 2 (Homo sapiens) (P35354 whole entry): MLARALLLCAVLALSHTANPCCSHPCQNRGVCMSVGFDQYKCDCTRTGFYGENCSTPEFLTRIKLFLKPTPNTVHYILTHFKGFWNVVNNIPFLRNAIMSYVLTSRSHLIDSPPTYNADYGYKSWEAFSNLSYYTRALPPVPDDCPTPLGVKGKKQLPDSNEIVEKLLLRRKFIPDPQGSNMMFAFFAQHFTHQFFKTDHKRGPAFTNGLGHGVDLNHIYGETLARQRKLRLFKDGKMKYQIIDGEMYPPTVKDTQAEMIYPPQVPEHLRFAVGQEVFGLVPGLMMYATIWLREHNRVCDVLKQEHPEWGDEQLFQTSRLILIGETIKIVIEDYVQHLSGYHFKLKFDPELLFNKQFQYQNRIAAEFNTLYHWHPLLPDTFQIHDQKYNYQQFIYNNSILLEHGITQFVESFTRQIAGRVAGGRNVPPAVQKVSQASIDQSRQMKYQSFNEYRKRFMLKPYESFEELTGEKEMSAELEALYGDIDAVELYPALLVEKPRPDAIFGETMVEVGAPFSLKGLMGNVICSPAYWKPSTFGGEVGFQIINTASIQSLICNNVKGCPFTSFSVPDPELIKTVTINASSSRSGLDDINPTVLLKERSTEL
Chain of Muscarinic acetylcholine receptor M3 (Homo sapiens) (P20309 whole entry, looked up): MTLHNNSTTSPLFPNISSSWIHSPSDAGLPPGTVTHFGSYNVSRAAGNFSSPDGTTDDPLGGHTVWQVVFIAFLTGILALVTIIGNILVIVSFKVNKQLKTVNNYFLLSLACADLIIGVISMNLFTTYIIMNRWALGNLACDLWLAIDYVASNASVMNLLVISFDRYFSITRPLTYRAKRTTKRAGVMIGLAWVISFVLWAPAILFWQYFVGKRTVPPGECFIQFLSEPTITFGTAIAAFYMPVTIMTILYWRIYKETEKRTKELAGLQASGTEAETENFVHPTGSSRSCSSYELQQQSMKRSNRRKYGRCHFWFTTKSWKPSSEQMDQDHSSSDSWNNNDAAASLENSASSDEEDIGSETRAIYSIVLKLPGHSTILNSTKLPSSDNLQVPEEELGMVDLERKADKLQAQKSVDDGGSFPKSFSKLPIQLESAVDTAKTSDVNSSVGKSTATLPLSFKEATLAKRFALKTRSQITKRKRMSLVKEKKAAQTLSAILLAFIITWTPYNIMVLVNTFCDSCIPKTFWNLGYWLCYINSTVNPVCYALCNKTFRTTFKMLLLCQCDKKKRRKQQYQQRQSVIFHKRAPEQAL
Chain of 5-hydroxytryptamine receptor 2C (Homo sapiens) (P28335 whole entry): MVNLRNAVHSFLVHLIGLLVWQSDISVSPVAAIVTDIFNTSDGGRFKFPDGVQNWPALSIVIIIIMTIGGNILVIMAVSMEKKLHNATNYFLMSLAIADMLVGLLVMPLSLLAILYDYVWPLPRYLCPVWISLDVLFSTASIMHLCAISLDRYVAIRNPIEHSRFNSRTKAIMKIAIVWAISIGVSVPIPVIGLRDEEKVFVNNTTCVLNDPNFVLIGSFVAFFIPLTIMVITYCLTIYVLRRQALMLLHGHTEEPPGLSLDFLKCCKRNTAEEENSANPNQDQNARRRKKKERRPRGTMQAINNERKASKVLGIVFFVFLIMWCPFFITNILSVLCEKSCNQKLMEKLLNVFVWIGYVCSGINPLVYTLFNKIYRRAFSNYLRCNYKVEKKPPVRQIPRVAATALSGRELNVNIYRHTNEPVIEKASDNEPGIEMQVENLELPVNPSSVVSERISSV
Chain of Histamine H2 receptor (Homo sapiens) (P25021 whole entry): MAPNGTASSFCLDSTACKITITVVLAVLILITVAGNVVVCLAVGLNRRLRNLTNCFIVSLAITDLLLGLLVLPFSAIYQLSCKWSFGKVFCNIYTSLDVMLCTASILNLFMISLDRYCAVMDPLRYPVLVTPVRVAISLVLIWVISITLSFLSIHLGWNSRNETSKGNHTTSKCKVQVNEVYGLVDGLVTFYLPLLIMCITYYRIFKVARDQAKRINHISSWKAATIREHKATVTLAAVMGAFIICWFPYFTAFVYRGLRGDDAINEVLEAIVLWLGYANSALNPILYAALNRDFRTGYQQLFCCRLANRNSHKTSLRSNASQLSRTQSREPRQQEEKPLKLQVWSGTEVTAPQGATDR
Chain of Cholecystokinin receptor type A (Homo sapiens) (P32238 whole entry): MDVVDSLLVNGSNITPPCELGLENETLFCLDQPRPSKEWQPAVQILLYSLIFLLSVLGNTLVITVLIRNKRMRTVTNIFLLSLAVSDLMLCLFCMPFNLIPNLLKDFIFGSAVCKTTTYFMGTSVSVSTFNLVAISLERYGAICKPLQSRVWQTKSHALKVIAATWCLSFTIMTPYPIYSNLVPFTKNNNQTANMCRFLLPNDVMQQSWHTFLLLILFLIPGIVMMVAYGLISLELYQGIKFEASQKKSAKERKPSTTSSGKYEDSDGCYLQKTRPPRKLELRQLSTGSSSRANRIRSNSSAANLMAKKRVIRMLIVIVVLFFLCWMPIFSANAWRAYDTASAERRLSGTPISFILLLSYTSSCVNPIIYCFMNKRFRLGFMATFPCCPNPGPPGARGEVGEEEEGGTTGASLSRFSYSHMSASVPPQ
Chain of Dual 3',5'-cyclic-AMP and -GMP phosphodiesterase 11A (Q9HCR9 whole entry): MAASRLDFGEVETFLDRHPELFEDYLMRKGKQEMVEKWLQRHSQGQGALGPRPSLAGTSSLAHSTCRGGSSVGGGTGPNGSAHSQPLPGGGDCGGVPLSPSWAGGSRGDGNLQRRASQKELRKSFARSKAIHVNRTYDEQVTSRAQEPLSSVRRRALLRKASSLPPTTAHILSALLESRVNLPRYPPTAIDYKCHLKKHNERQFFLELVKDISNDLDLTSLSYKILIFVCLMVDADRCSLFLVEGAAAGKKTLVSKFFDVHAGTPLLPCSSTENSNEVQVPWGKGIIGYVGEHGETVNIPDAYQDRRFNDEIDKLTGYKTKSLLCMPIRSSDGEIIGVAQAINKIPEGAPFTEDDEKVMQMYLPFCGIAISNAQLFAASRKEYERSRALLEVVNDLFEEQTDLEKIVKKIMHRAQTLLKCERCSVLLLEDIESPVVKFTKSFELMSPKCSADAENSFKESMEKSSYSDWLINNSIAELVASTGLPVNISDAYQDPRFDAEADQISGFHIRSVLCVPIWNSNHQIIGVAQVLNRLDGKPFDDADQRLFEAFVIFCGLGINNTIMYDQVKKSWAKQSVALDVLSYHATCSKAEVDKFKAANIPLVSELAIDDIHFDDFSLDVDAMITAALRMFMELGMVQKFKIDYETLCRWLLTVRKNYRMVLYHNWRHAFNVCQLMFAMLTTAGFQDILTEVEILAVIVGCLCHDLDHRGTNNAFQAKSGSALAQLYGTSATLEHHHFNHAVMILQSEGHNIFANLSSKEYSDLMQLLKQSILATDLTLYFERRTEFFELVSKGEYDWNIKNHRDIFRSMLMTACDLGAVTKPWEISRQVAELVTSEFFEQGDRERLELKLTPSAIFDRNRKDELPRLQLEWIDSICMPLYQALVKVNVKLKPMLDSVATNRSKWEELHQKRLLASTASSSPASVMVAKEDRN

SMILES: COc1ccc2c(N[C@@H](C)Cc3cc(C)[nH]n3)ncnc2c1OC
- inhibition [1]: < 50%
- Drug uptake(free) [2]: Bld
- inhibition [3]: < 50%
- Ratio IC50 [4]: 626
- inhibition [5]: < 50%
- inhibition at 10 µM [6]: < 50%
- Ratio IC50 [7]: > 3380
- Ratio [8]: 0.12 to 0.14
- inhibition [9]: < 50%
- Ratio [10]: 0.04
- inhibition [11]: < 50%
- inhibition [12]: < 50%
- IC50 [13]: 34.7 µM
- Ratio IC50 [14]: > 15600
- efflux ratio [15]: 84
- Cp(f) [16]: 171 nM
- inhibition [17]: < 50%
- inhibition [18]: < 50%
- Ratio IC50 [19]: 826
- inhibition [20]: < 50%
- inhibition [21]: < 50%
- inhibition at 10 µM [22]: < 50%
- inhibition [23]: < 50%
- Ratio IC50 [24]: 14600
- inhibition [25]: < 50%
- inhibition at 10 µM [26]: < 50%
